# Results reported in ChEMBL document CHEMBL1156634, “Synthesis of somatostatin analogues containing C-terminal adamantane and their antiproliferative properties” (2008).
# Where a SMILES comes first, the peptide text is derived from it. Bridges are numbered along the chain shown (N, C = ends). [ ]: non-standard residue; d: D form.
# Tests used:
# Type in all cases: functional
# [1] = test system: A-431; experiment: Antiproliferative activity against human A431 cells at 50 uM after 48 hrs by MTT assay; conditions: A-431, 48 h
# Outline: (§1)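 MTT read-out: mitochondrial dehydrogenase reduces MTT to formazan in viable cells, cells solubilized with DMSO, absorbance read at 540 nm on an ELISA reader. Cycloheximide and a reference peptide run as positive controls. Values given as % inhibition of cellular proliferation, mean ± SE.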
# [2] = test system: A-431; experiment: Antiproliferative activity against human A431 cells at 25 uM after 48 hrs by MTT assay; conditions: A-431, 48 h; outline: as §1
# [3] = test system: A-431; experiment: Antiproliferative activity against human A431 cells at 10 uM after 48 hrs by MTT assay; conditions: A-431, 48 h; outline: as §1
# [4] = test system: SW480; experiment: Antiproliferative activity against human SW480 cells at 25 uM after 48 hrs by MTT assay; conditions: SW480, 48 h; outline: as §1
# [5] = test system: SW480; experiment: Antiproliferative activity against human SW480 cells at 10 uM after 48 hrs by MTT assay; conditions: SW480, 48 h; outline: as §1
# [6] = test system: SW480; experiment: Antiproliferative activity against human SW480 cells at 50 uM after 48 hrs by MTT assay; conditions: SW480, 48 h; outline: as §1
SMILES,inhibition at 50 µM [1] [%],inhibition at 25 µM [2] [%],inhibition at 10 µM [3] [%],inhibition at 25 µM [4] [%],inhibition at 10 µM [5] [%],inhibition at 50 µM [6] [%]
CC(C)(C)OC(=O)N[C@@H](Cc1ccc(O)cc1)C(=O)N[C@H](Cc1c[nH]c2ccccc12)C(=O)N[C@@H](CCCCNC(=O)OCc1ccccc1)C(=O)O,2,0,0,,,
CC(C)(C)OC(=O)N[C@@H](Cc1ccc(O)cc1)C(=O)N[C@H](Cc1c[nH]c2ccccc12)C(=O)N[C@@H](CCCCNC(=O)OCc1ccccc1)C(=O)OCC1c2ccccc2-c2ccccc21,7,7,2,,,
C[C@@H]1C[C@@H]([C@H](O)CC2CC(=O)NC(=O)C2)C(=O)[C@@H](C)C1 [CYCLOHEXIMIDE],80,70,40,85,68,92
N[C@@H](Cc1ccc(O)cc1)C(=O)N[C@H](Cc1c[nH]c2ccccc12)C(=O)O,11,8,0,,,
N[C@@H](Cc1ccc(O)cc1)C(=O)N[C@H](Cc1c[nH]c2ccccc12)C(=O)N[C@@H](CCCCNC(=O)OCc1ccccc1)C(=O)O,0,0,0,,,
C[C@@H](O)[C@H](NC(=O)[C@@H]1CSSC[C@H](NC(=O)[C@H](N)Cc2ccccc2)C(=O)N[C@@H](Cc2ccc(O)cc2)C(=O)N[C@H](Cc2c[nH]c3ccccc23)C(=O)N[C@@H](CCCCN)C(=O)N1)C(N)=O [TT-232] (H-[dF]CY[dW]KCT-NH2; disulfide 2-6),80,60,50,47,13,88
